Assay results: article PMC5131535 (ACS chemical neuroscience, 2016)
Values joined by “and” are separate entries in the source; they are usually repeats but may differ in a detail not shown here. Identical values can stand only once.

How the values were obtained:
[1] = biological target: T1, Kir3.1/3.2 (Homo sapiens, UniProt P48051+P48549); assay: Tl+ flux selectivity assay, Kir3.1/3.2; type: cell-based; conditions: for Kir Channel Selectivity (Fold) 3.1/3.2: Thallium flux, Kir7.1 over Kir3.1/3.2
T1 sequence (P48549 1-501): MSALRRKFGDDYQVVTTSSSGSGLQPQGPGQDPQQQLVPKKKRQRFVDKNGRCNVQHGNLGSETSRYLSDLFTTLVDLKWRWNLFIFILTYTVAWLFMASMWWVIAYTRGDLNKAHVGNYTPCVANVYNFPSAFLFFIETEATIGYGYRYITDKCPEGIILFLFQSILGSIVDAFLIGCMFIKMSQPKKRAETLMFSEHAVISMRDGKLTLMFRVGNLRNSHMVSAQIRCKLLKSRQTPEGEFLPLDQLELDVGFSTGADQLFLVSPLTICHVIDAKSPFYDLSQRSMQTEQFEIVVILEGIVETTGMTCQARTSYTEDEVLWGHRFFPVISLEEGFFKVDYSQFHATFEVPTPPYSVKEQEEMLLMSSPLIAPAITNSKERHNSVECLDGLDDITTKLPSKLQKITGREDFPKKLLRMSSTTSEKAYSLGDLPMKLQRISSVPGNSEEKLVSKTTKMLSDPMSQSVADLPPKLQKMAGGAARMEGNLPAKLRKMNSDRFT
T1 sequence (P48051 1-423): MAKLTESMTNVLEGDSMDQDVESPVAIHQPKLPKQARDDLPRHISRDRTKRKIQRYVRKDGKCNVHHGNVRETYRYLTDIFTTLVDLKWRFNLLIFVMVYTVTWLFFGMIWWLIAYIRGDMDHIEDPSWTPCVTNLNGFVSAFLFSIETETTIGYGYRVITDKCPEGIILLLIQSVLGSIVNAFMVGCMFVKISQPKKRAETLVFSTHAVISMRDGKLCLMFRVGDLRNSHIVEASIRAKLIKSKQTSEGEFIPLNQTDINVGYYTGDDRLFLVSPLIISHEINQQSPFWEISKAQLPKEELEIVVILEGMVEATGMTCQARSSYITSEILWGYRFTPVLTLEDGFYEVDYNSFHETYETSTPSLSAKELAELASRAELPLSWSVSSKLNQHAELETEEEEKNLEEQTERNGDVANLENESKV

[2] = biological target: T2, Kir4.1 (Homo sapiens, UniProt P78508); assay: Tl+ flux selectivity assay, Kir4.1; type: cell-based; conditions: for Kir Channel Selectivity (Fold) 4.1: Thallium flux, Kir7.1 over Kir4.1
T2 sequence (P78508 1-379): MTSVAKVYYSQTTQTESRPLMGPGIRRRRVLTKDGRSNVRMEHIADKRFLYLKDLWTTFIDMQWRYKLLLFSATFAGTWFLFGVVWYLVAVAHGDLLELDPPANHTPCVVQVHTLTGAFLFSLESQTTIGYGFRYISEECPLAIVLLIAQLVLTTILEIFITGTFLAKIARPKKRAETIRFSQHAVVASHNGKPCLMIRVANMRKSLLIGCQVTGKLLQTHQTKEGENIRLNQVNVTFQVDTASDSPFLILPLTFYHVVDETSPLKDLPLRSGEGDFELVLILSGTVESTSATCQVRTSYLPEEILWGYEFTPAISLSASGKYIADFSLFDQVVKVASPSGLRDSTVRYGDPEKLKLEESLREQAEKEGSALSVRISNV
How it was run: (§1)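 Tetracycline-inducible stable T-REx-HEK-293 lines, induced overnight with 1 µg/ml tetracycline in DMEM/10% dialyzed FBS. Cells loaded 1 hr with 1.2 µM Thallos-AM in HBSS/20 mM HEPES pH 7.3 with 0.01% Pluronic F-127. Baseline fluorescence (ex 470, em 540 nm) read at 1 Hz before adding stimulus buffer with 1.8 mM Tl₂SO₄. Traces normalized to first point and vehicle-subtracted; slope taken 5–20 s post-Tl⁺; IC50 by nonlinear regression of CRCs.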

[3] = biological target: Sigma σ1 receptor (Homo sapiens, UniProt Q99720); assay: Lead Profiling Screen; type: binding; conditions: significant interaction
[4] = biological target: Norepinephrine receptor (Homo sapiens, UniProt P23975); assay: Lead Profiling Screen; type: binding; conditions: significant interaction
[5] = Protein binding in plasma; conditions: rat
[6] = biological target: T3, Kir7.1-M125R (Homo sapiens, UniProt O60928, M125R); assay: Whole-cell voltage clamp, Kir7.1-M125R; type: cell-based
T3 sequence (O60928 1-360 M125R): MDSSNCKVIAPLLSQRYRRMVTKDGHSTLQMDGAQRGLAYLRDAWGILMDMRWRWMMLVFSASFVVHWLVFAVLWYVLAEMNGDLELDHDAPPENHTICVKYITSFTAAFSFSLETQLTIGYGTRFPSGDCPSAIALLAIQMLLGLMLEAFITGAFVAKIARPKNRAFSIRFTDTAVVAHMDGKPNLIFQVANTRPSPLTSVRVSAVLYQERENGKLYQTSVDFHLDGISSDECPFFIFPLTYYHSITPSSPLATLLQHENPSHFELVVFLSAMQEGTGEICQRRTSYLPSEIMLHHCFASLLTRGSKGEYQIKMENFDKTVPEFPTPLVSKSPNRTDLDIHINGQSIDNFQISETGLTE
How it was run: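 HEK-293T cells transiently co-transfected with WT or mutant human Kir7.1 plus EGFP marker, replated next day on poly-L-lysine coverslips. Bath: 135 NaCl, 5 KCl, pH 7.4; pipette: 135 KCl, 1 EGTA, pH 7.3 (mM). Hold −75 mV, step to −120 mV for 500 ms, ramp to 120 mV. Increasing test compound concentrations superfused, then Ba²⁺ block. Inhibition at −120 mV; Hill-equation IC50, n = 5.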

[7] = biological target: Kir7.1 pore mutants (Homo sapiens, UniProt O60928, I160M); type: cell-based; conditions: 3 µM, -120 mV
How it was run: (§2)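 Single pore-lining residues were mutated on a WT or M125R Kir7.1 background and expressed transiently with EGFP in HEK-293T cells. The whole-cell step-ramp protocol from a −75 mV holding potential was used, with test compound at 3 µM. Read-out was % inhibition of current at −120 mV, mean ± SEM, tested against the respective parent channel (P < 0.05).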

[8] = biological target: Kir7.1 pore mutants (Homo sapiens, UniProt O60928, L146V); type: cell-based; conditions: 3 µM, -120 mV
How it was run: as §2

[9] = biological target: Kir7.1 pore mutants (Homo sapiens, UniProt O60928, T153C); type: cell-based; conditions: 3 µM, -120 mV
How it was run: as §2

[10] = biological target: Kir1.1 (Rattus norvegicus, UniProt P35560); assay: Tl+ flux selectivity assay, Kir1.1; type: cell-based
How it was run: as §1

[11] = plasma
[12] = plasma; remark: listed apart in the source

Kir1.1, sequence (P35560 whole entry): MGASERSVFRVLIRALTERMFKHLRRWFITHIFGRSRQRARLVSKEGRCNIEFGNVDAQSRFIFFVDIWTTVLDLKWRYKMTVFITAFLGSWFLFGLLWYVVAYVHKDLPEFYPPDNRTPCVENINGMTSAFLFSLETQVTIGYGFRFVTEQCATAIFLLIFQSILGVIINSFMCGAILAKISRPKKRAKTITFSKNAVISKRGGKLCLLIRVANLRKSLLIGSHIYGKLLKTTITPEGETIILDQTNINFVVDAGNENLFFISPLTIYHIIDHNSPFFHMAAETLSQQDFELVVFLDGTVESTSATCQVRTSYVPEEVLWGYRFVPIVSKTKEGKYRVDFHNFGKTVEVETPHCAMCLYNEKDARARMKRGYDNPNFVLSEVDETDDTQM
Sigma σ1 receptor, sequence (Q99720 whole entry): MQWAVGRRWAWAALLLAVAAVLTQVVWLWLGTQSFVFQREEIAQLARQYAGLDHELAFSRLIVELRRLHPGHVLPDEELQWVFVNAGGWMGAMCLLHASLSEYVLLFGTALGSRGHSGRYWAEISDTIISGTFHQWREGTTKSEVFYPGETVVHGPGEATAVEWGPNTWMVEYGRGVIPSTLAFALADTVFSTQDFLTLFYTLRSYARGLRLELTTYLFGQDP
Kir7.1 pore mutants (Homo sapiens, UniProt O60928, I160M), sequence (O60928 whole entry I160M): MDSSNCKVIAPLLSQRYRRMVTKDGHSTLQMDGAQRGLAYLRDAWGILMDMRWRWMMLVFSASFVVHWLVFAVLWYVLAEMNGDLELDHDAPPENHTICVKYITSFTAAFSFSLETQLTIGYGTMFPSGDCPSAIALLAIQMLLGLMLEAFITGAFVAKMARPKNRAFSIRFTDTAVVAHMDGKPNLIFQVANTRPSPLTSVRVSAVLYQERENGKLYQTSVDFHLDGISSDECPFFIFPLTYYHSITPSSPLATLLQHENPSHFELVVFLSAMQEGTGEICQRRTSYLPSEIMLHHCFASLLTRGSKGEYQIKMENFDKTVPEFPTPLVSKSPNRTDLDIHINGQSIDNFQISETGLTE
Kir7.1 pore mutants (Homo sapiens, UniProt O60928, L146V), sequence (O60928 whole entry L146V): as the sequence (O60928 whole entry I160M) above, with L146V, M160I counted along it
Norepinephrine receptor, sequence (P23975 whole entry): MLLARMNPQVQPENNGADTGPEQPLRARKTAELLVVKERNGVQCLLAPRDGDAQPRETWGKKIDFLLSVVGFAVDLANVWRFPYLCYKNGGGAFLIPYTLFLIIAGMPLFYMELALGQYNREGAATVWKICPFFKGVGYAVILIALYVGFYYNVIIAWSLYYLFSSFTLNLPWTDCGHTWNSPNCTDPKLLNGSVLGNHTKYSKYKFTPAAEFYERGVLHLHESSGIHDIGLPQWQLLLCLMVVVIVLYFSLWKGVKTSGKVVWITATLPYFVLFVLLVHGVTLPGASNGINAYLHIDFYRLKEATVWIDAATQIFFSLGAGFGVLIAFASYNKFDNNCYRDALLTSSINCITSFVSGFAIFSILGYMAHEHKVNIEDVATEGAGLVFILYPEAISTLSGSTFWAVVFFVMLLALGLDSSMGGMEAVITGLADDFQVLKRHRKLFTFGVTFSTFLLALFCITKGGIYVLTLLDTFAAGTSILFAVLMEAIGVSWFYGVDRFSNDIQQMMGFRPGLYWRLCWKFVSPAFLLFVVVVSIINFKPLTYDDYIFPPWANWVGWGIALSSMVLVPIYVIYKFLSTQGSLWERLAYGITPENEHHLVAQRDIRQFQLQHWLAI
Kir7.1 pore mutants (Homo sapiens, UniProt O60928, T153C), sequence (O60928 whole entry T153C): as the sequence (O60928 whole entry I160M) above, with T153C, M160I counted along it

| Kir Channel Selectivity (Fold) 3.1/3.2 ([1]; listed as 19 (ML418)) | Kir Channel Selectivity (Fold) 4.1 ([2]; listed as 19 (ML418)) | Radioligand displacement, Sigma σ1 receptor [3] | Radioligand displacement, Norepinephrine receptor [4] | fraction unbound [5] | SMILES | Kir Channel Selectivity (Fold) 3.1/3.2 [1] | Kir Channel Selectivity (Fold) 4.1 [2] | Shift in IC50, patch clamp electrophysiology compared with Tl+ flux [6] | Inhibition of outward and inward Kir7.1-M125R-mediated current ([6]; 10 µM) | Effect of M125R mutation on sensitivity ([6]; compared with WT) | IC50 ([6]; read-out: Kir7.1-M125R IC50 (whole-cell voltage clamp), -120 mV) | Effect of mutation I160M on Kir7.1 inhibition [7] | Effect of mutation L146V on Kir7.1 inhibition [8] | Effect of mutation T153C/WT on channel inhibition [9] | Kir1.1 (ROMK) IC50 (Tl+ flux) [10] | IC50 ([10]; read-out: Kir1.1 (ROMK) IC50 (Tl+ flux)) | IC50 ([1]; read-out: Kir3.1/3.2 IC50 (Tl+ flux)) | IC50 ([2]; read-out: Kir4.1 IC50 (Tl+ flux)) | PPB (%Fu) Mouse [11] | PPB (%Fu) Human [12] |
| --- | --- | --- | --- | --- | --- | --- | --- | --- | --- | --- | --- | --- | --- | --- | --- | --- | --- | --- | --- | --- |
| >23 Fold | >23 Fold | > 50% | > 50% | 0.088 | CC(C)OC(=O)NC1CCN(Cc2cc(Cl)c3cccnc3c2O)CC1 [Compound 19, iso-Propyl (1-((5-chloro-8-hydroxyquinolin-7-yl)methyl)piperidin-4-yl)carbamate] | at least 23 Fold | at least 23 Fold | – | – | – | – | – | – | – | – | – | – | – | – | – |
| – | – | – | – | – | Oc1c(CN2CCC(Cc3ccccc3)CC2)cc(Cl)c2cccnc12 [VU714] | >5 Fold | 2 Fold | 3.7 fold | fully inhibited | does not alter VU714 sensitivity | 1500 nM and 1600 nM and ~2000 nM | no effect | no effect | increased channel inhibition | weakly inhibited | 16000 nM | > 30000 nM | 13000 nM | 0.7% | 0.5% |
